The source made the active and inactive calls.
Assays:
Influenza A virus [1] = assay: Antiviral activity against oseltamivir/amantadine-resistant Influenza A virus (A/Puerto Rico/8/1934(H1N1)) infected in MDCK cells assessed as protection against virus-induced cytocidal effect after 48 hrs by CellTiter-Glo assay; format: functional, organism-based
In short: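 Cytocidal protection assay in MDCK cells. EC50 is the concentration (μM) protecting cells by 50% from the virus's cytocidal effect, given as mean ± SD from at least three independent tests.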

[2] = test system: Influenza A virus (A/Puerto Rico/8/1934(H1N1)); assay: Inhibition of oseltamivir/amantadine-resistant Influenza A virus (A/Puerto Rico/8/1934(H1N1)) hemagglutinin-mediated hemolysis of chicken RBC preincubated with virus for 30 mins followed by RBC addition measured after 30 mins by microplate reader analysis
In short: (§1)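 Erythrocyte-virus-compound mixture incubated at 37 °C for 30 min, then acidified to pH 5.2 with 0.15 M sodium acetate buffer to trigger HA-mediated hemolysis. OD540 of supernatants was measured. Hemolysis without compound is defined as 100%. Values are averages of two independent tests.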

Influenza A virus [3] = assay: Antiviral activity against oseltamivir/amantadine-resistant Influenza A virus (A/Puerto Rico/8/1934(H1N1)) assessed as inhibition of viral infectivity in MDCK cells at 10 uM after 6 hrs by FITC conjugated anti-NP antibodies/DAPI staining-based confocal microscopic analysis; format: functional, organism-based
In short: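 MDCK cells were infected at MOI = 1 in the presence of 10 μM compound for 6 h. Infected cells were stained with FITC-conjugated anti-NP antibody, with DAPI as nuclear stain, and imaged by confocal microscopy. Infected cells without compound served as control.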

[4] = test system: Influenza A virus (A/Puerto Rico/8/1934(H1N1)); assay: Inhibition of oseltamivir/amantadine-resistant Influenza A virus (A/Puerto Rico/8/1934(H1N1)) hemagglutinin-mediated hemolysis of chicken RBC at 10 uM preincubated with virus for 30 mins followed by RBC addition measured after 30 mins by microplate reader analysis; in short: as §1
[5] = Influenza A virus, A/Puerto Rico/8/1934(H1N1), MDCK, 48 h, read-out: EC50

| SMILES | EC50 (Influenza A virus [1]; [5]) | further results |
| --- | --- | --- |
| COC(=O)[C@@]1(C)CCC[C@]2(C)c3cc(OC(=O)CCCBr)ccc3CC[C@@H]12 | 570 nM | – |
| C=CC(=O)Oc1ccc2c(c1)[C@@]1(C)CCC[C@](C)(C(=O)NC)[C@@H]1CC2 | > 29300 nM | – |
| COC(=O)[C@@]1(C)CCC[C@]2(C)c3cc(OC(=O)C(C)F)ccc3CC[C@@H]12 (stereo not given in full) | 150 nM | – |
| COC(=O)[C@@]1(C)CCC[C@]2(C)c3cc(OC(=O)C(C)C)ccc3CC[C@@H]12 | 320 nM | – |
| COC(=O)[C@@]1(C)CCC[C@]2(C)c3cc(OC)ccc3CC[C@@H]12 | 730 nM | – |
| C[C@]1(C(=O)OCc2ccccc2)CCC[C@]2(C)c3cc(O)ccc3CC[C@@H]12 | 1590 nM | – |
| COC(=O)[C@@]1(C)CCC[C@]2(C)c3cc(OC(=O)CCCCCBr)ccc3CC[C@@H]12 | 190 nM | – |
| C[C@]1(C(=O)O)CCC[C@]2(C)c3cc(O)ccc3CC[C@@H]12 [PODOCARIC ACID] | 18200 nM | – |
| C=CC(=O)Oc1ccc2c(c1)[C@@]1(C)CCC[C@](C)(C(=O)OC)[C@@H]1CC2 | 640 nM | inhibition [2]: Dose-dependent effect |
| C=CC(=O)Oc1ccc2c(c1)[C@@]1(C)CCC[C@](C)(C(=O)OCc3ccccc3)[C@@H]1CC2 | 480 nM | – |
| NC12CC3CC(CC(C3)C1)C2 [AMANTADINE] | > 20000 nM | – |
| C[C@]1(C(=O)O)CCC[C@]2(C)c3cc(OC(=O)CCC(=O)O)ccc3CC[C@@H]12 | 18700 nM | – |
| COC(=O)[C@@]1(C)CCC[C@]2(C)c3cc(OC(=O)CCBr)ccc3CC[C@@H]12 | 210 nM | inhibition (Influenza A virus [3]): Active |
| CCOC(=O)C1=C[C@@H](OC(CC)CC)[C@H](NC(C)=O)[C@@H](N)C1 [OSELTAMIVIR] | > 20000 nM | inhibition [4]: inactive |
| COC(=O)[C@@]1(C)CCC[C@]2(C)c3cc(OC(=O)CCC(=O)O)ccc3CC[C@@H]12 | 180 nM | – |
| COC(=O)[C@@]1(C)CCC[C@]2(C)c3cc(O)ccc3CC[C@@H]12 | 160 nM | – |
| C[C@]1(C(=O)OCc2ccccc2)CCC[C@]2(C)c3cc(OCCC(=O)O)ccc3CC[C@@H]12 | – | EC50 (Influenza A virus [1]; mdck): Not Active |
| C[C@]1(C(=O)OCc2ccccc2)CCC[C@]2(C)c3cc(OC(=O)CCC(=O)O)ccc3CC[C@@H]12 | > 6500 nM | – |
| CC(C)c1c(O)ccc2c1CC[C@H]1C(C)(C)CCC[C@]21C [TOTAROL] | 3500 nM | inhibition (Influenza A virus [3]): Active |
| COC(=O)[C@@]1(C)CCC[C@]2(C)c3cc(OC(C)=O)ccc3CC[C@@H]12 | 140 nM | – |
| COC(=O)[C@@]1(C)CCC[C@]2(C)c3cc(OC(=O)CCCCBr)ccc3CC[C@@H]12 | 420 nM | – |
| COC(=O)[C@@]1(C)CCC[C@]2(C)c3cc(OC(=O)C4CC4)ccc3CC[C@@H]12 | 150 nM | – |
| COC(=O)[C@@]1(C)CCC[C@]2(C)c3cc(OC(=O)CCCC(=O)O)ccc3CC[C@@H]12 | 370 nM | – |
| CNC(=O)[C@@]1(C)CCC[C@]2(C)c3cc(O)ccc3CC[C@@H]12 | > 34800 nM | – |
| COC(=O)[C@@]1(C)CCC[C@]2(C)c3cc(OC)ccc3C(=O)C[C@@H]12 | 3600 nM | – |
| COC(=O)[C@@]1(C)CCC[C@]2(C)c3cc(OCCC(=O)O)ccc3CC[C@@H]12 | > 25000 nM | – |

Reference: ChEMBL document CHEMBL3576824, “Phenolic diterpenoid derivatives as anti-influenza a virus agents” (ACS Med Chem Lett, 2015)
